Data from ChEMBL document CHEMBL4828721, “Substituted dienes prepared from betulinic acid - Synthesis, cytotoxicity, mechanism of action, and pharmacological parameters” (Eur J Med Chem, 2021).
The source made the active and inactive calls. No cut-off for these calls is given here.

Experiments:
CCRF-CEM [1] = assay: Inhibition of DNA synthesis in human CCRF-CEM cells at IC50 by BrdU incorporation assay (Rvb= 41.56%); type: functional; parameters: scale not given: the % may be the effect or the level left
CCRF-CEM [2] = assay: Cell cycle arrest in human CCRF-CEM cells assessed as accumulation of cells at sub G1 phase at IC50 measured after 24 hrs by propidium iodide staining based flow cytometry analysis (Rvb= 2.77%); type: functional
CCRF-CEM [3] = assay: Induction of mitotic arrest in human CCRF-CEM cells assessed as phosphorylation of histone H3 at Ser10 at 5 times IC50 measured after 24 hrs by propidium iodide staining based flow cytometry analysis (Rvb= 1.72%); type: functional
CCRF-CEM [4] = assay: Inhibition of RNA synthesis in human CCRF-CEM cells at 5 times IC50 by […] incorporation assay (Rvb= 36.54%); type: functional; parameters: scale not given: the % may be the effect or the level left
CCRF-CEM [5] = assay: Induction of cell cycle arrest in human CCRF-CEM cells assessed as downregulation of cyclin D1 protein expression at 5 times IC50 measured after 24 hrs by western blot analysis; type: functional, cell-based
Method in brief: (§1)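 Protein (15 µg/lane) was resolved by 10% SDS-PAGE and transferred to nitrocellulose. Blocked in 5% milk/TBST, then probed overnight at 4 °C with primary antibodies (1:1000) and HRP secondaries. Detected by ECL, with β-actin as loading control.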

U2OS = assay: Cytotoxicity against human U2OS cells assessed as reduction in cell viability measured after 72 hrs by MTS assay; type: functional, cell-based
[6] = Fraction bound in human plasma at 10 uM measured after 4 hrs by RF-MS based rapid equilibrium dialysis method
[7] = Efflux ratio of apparent permeability across basolateral to apical side to apparent permeability across apical to basolateral side in dog MDCK-MDR1 cells at pH 7.4 at 10 micromol/L measured after 1 hr by RF-MS analysis; type: ADME, cell-based, Canis lupus familiaris; conditions: MDCK-MDR1, pH 7.4, dose 10 µmol/L
Method in brief: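 Efflux ratio is Papp(B→A)/Papp(A→B) from bidirectional transport across Caco-2 (2 h) or MDCK-MDR1 (1 h) monolayers. Compound was dosed in HBSS pH 7.4 and quantified by RapidFire MS/MS. Run in duplicates. ER > 2 was taken as a potential P-gp substrate.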

CCRF-CEM [8] = assay: Induction of apoptosis in human CCRF-CEM cells assessed as dead cells at 5 times IC50 measured after 24 hrs by Annexin V-FITC/PI staining based flow cytometry analysis (Rvb= 0.3%); type: functional
Method in brief: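 They were washed in ice-cold PBS and incubated with Annexin V-FITC plus PI for 20 min at room temperature in the dark. Cells were then pelleted and resuspended in binding buffer (10 mmol/L HEPES/NaOH pH 7.4, 140 mmol/L NaCl, 2.5 mmol/L CaCl2). Read on a FACSAria II, ≥10,000 cells per sample.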

CCRF-CEM [9] = assay: Cytotoxicity against human CCRF-CEM cells assessed as reduction in cell viability measured after 72 hrs by MTS assay; type: functional, cell-based
A549 = assay: Cytotoxicity against human A549 cells assessed as reduction in cell viability measured after 72 hrs by MTS assay; type: functional, cell-based; conditions: A549, 72 h
CCRF-CEM [10] = assay: Induction of apoptosis in human CCRF-CEM cells assessed as late apoptotic cells at 5 times IC50 measured after 24 hrs by Annexin V-FITC/PI staining based flow cytometry analysis (Rvb= 1.4%); type: functional
[11] = Stability in human plasma assessed as parent compound remaining at 2 uM incubated for 15 mins by RF-MS analysis; type: ADME, cell-free; conditions: read-out: Stability
CCRF-CEM [12] = assay: Cell cycle arrest in human CCRF-CEM cells assessed as accumulation of cells at sub G1 phase at 5 times IC50 measured after 24 hrs by propidium iodide staining based flow cytometry analysis (Rvb= 2.77%); type: functional
CCRF-CEM [13] = assay: Induction of apoptosis in human CCRF-CEM cells assessed as early apoptotic cells at IC50 measured after 24 hrs by Annexin V-FITC/PI staining based flow cytometry analysis (Rvb= 1.6%); type: functional
CCRF-CEM [14] = assay: Induction of apoptosis in human CCRF-CEM cells assessed as activation of caspase 3 at 5 times IC50 measured after 24 hrs by western blot analysis; type: functional, cell-based; method in brief: as §1
[15] = Apparent permeability of the compound in dog MDCK-MDR1 cells assessed as recovery rate at pH 7.4 at 10 micromol/L measured after 1 hr by RF-MS analysis; type: ADME, cell-based, Canis lupus familiaris; conditions: MDCK-MDR1, pH 7.4, dose 10 µmol/L, read-out: Activity
CCRF-CEM [16] = assay: Induction of apoptosis in human CCRF-CEM cells assessed as downregulation of Bcl2 expression at 5 times IC50 measured after 24 hrs by western blot analysis; type: functional, cell-based; method in brief: as §1
[17] = Stability in human plasma assessed as parent compound remaining at 2 uM incubated for 60 mins by RF-MS analysis; type: ADME, cell-free; conditions: read-out: Stability
[18] = Microsomal stability in human liver microsomes assessed as parent compound remaining at 2 uM in the presence of NADPH measured after 15 mins by RF-MS analysis; type: ADME, Microsome; conditions: read-out: Stability
Method in brief: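 Human liver microsomes incubated with compound in the presence of NADPH cofactor to assess phase I oxidation. Intrinsic clearance was derived from the decline of the parent compound.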

CCRF-CEM [19] = assay: Cell cycle arrest in human CCRF-CEM cells assessed as accumulation of cells at G0/G1 phase at 5 times IC50 measured after 24 hrs by propidium iodide staining based flow cytometry analysis (Rvb= 40.20%); type: functional
CCRF-CEM [20] = assay: Induction of apoptosis in human CCRF-CEM cells assessed as live cells at IC50 measured after 24 hrs by Annexin V-FITC/PI staining based flow cytometry analysis (Rvb= 96.7%); type: functional
[21] = Apparent permeability of the compound in human Caco2 cells at pH 7.4 at 10 micromol/L measured after 2 hrs by RF-MS analysis; type: ADME, cell-based; conditions: Caco-2, pH 7.4, dose 10 µmol/L
Method in brief: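 Caco-2 and MDCK-MDR1 cells grown on polyester Transwell filters (0.4 and 1 µm pores) in DMEM pH 7.4 with 10% FBS; monolayer integrity checked by Lucifer Yellow rejection. Cells washed and pre-equilibrated 1 h in HBSS pH 7.4, then dosed with compound in HBSS pH 7.4. Incubation was 1 h for MDCK and 2 h for Caco-2. Samples lyophilized and quantified by RapidFire MS/MS with internal standard. Duplicates. Papp = (dQ/dt)/(C0·A).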

CCRF-CEM [22] = assay: Induction of apoptosis in human CCRF-CEM cells assessed as live cells at 5 times IC50 measured after 24 hrs by Annexin V-FITC/PI staining based flow cytometry analysis (Rvb= 96.7%); type: functional
CCRF-CEM [23] = assay: Induction of apoptosis in human CCRF-CEM cells assessed as upregulation of BAX expression at 5 times IC50 measured after 24 hrs by western blot analysis relative to control; type: functional; method in brief: as §1

Row | SMILES | Activity (CCRF-CEM [1]) | Activity (CCRF-CEM [2]) | Activity (CCRF-CEM [3]) | Activity (CCRF-CEM [4]) | Activity (CCRF-CEM [5]) | IC50 (U2OS) | PPB (% bound) at 4 h, 10 µM [6] | efflux ratio at 1 h, 10 µM [7] | IC50 (CCRF-CEM [9]) | IC50 (A549) | Activity (CCRF-CEM [10]) | remaining at 0.25 h, 2 µM [11] | Activity (CCRF-CEM [12]) | Activity (CCRF-CEM [13]) | Activity (CCRF-CEM [14]) | recovery at 1 h, 10 µM [15] | remaining at 1 h, 2 µM [17] | remaining at 0.25 h, 2 µM [18] | Activity (CCRF-CEM [19]) | Activity (CCRF-CEM [20]) | further results
1 | C=C(/C=C/c1ccc([N+](=O)[O-])cc1)[C@@H]1CC[C@]2(C(=O)O)CC[C@]3(C)[C@H](CC[C@@H]4[C@@]5(C)CC[C@H](O)C(C)(C)[C@@H]5CC[C@]43C)[C@@H]12 | 43.17% | 6.54% | 0.93% | 4.07% | Active | 19.5 µM | 68.1% | 3.06 | 3.6 µM | 14.3 µM | 9.6% | 102% | 25.04% | 2.4% | Active | 56.7% | 69.3% | 93.2% | 29.57% | 90.9% | Activity (CCRF-CEM [8]): 1.9%; Activity (CCRF-CEM [16]): Active; Papp at 2 h, 10 µM [21]: 0.96 ×10⁻⁶ cm/s; Activity (CCRF-CEM [22]): 70.9%; Activity (CCRF-CEM [23]): 20%
2 | C=C(/C=C/c1cccc(Cl)c1)[C@@H]1CC[C@]2(C(=O)O)CC[C@]3(C)[C@H](CC[C@@H]4[C@@]5(C)CC[C@H](O)C(C)(C)[C@@H]5CC[C@]43C)[C@@H]12 | 35.56% | 5.66% | 1.52% | 11.37% | Active | 17.3 µM | 79% | 2.9 | 3.2 µM | 29.2 µM | 4.7% | 92.3% | 9.13% | 2.1% | Active | 104% | 89.5% | 90.1% | 49.79% | 91.9% | Papp at 2 h, 10 µM [21]: 17.5 ×10⁻⁶ cm/s; Activity (CCRF-CEM [22]): 88.5%
